Columns and labels:
[1] = Selectivity index, ratio of CC50 for African green monkey Vero cells to EC50 for Chikungunya virus Indian Ocean 889 infected in African green monkey Vero cells; format: toxicity; settings: read-out: Ratio CC50/EC50
Chikungunya virus = assay: Antiviral activity against Chikungunya virus Indian Ocean 889 infected in African green monkey Vero cells assessed as inhibition of virus-induced cytopathic effect after 5 days by MTS/PMS method; format: functional, organism-based; settings: Indian Ocean 889, Vero, 120 h
[2] = Cytotoxicity against African green monkey Vero cells assessed as decrease in cell viability after 5 days by MTS/PMS method; format: cell-based; settings: chlorocebus sabaeus
Method in brief: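 Uninfected Vero cells in MEM Rega-3 with 2% FBS were treated with compound alongside the antiviral assay. Metabolic activity was read by MTS/PMS, and wells were checked microscopically for morphology changes. CC50 is the concentration reducing metabolic activity by 50%, found by logarithmic interpolation. Values are the mean of ≥3 independent experiments.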

SMILES	selectivity ratio [1]	EC50 (Chikungunya virus) [µM]	EC90 (Chikungunya virus) [µM]	CC50 at 120 h [2] [µM]
CC(C)(C)c1ccc(/C=C/C(=O)NCc2ccc(C(F)(F)F)cc2)cc1	0.9	125	47.9	115
Cc1ccc(/C=C/C(=O)N/N=C/c2ccc(C)cc2)cc1	–	> 359	> 359	–
CCOc1ccc(/C=N/NC(=O)CCc2ccccc2)cc1OCC	–	> 294	> 294	–
CC(C)(C)c1ccc(/C=C/C(=O)N/N=C/c2ccc(-c3ccccc3)cc2)cc1	–	–	–	20.1
CC(C)(C)c1ccc([C@@H]2C[C@H]2C(=O)N/N=C/c2ccc(C(F)(F)F)cc2)cc1	2.1	14	19	30
Cc1ccc(/C=N/NC(=O)[C@@H]2C[C@H]2c2ccc(C(C)(C)C)cc2)cc1	–	6.6	–	–
CC(C)(C)c1ccc(/C=C/C(=O)N/N=C/c2ccccc2)cc1	3.8	5.8	87.5	22.1
C/C(=N\NC(=O)/C=C/c1ccc(C(C)(C)C)cc1)c1cnccn1	1.2	103	122	> 310
Cc1ccc(/C=N/NC(=O)CCc2ccc(C(C)(C)C)cc2)cc1	–	> 100	> 100	–
O=C(CCc1ccccc1)N/N=C/c1ccc(O)cc1	–	> 373	> 373	–
CC(C)(C)c1ccc(/C=C/C(=O)N/N=C/c2ccc(O)cc2)cc1	–	–	–	7.3
CCOc1ccc(/C=N/NC(=O)/C=C/c2ccc(C)cc2)cc1OCC	> 2.5	113	> 284	> 284
COc1ccc(/C(C)=N/NC(=O)[C@@H]2C[C@H]2c2ccccc2)cc1	13	5.6	12	72
C/C(=N\NC(=O)/C=C/c1ccc(C(C)(C)C)cc1)c1ccc(C2CCCCC2)cc1	–	> 248	> 248	–
CC(C)(C)c1ccc([C@@H]2C[C@H]2C(=O)N/N=C/c2ccc(O)cc2)cc1	–	2.7	3.8	–
Cc1ccc(/C=N/NC(=O)/C=C/c2ccc(C(C)(C)C)cc2)cc1	21.4	5.8	10	124
O=C(/C=C/c1ccccc1)NCc1ccc(-c2ccccc2)cc1	–	> 319	> 319	–
CC(C)(C)c1ccc(/C=C/C(=O)NCc2ccc(-c3ccccc3)cc2)cc1	–	2.9	> 271	4.3
C/C(=N\NC(=O)/C=C/c1ccc(C(C)(C)C)cc1)c1ccc(-c2ccccc2)cc1	–	> 252	> 252	–

SMILES	selectivity ratio [1]	EC50 (Chikungunya virus) [µM]	EC90 (Chikungunya virus) [µM]	CC50 at 120 h [2] [µM]
CCOc1ccc(/C=N/NC(=O)CCc2ccc(C(C)(C)C)cc2)cc1OCC	–	> 11	> 11	–
O=C(/C=C/c1ccccc1)NCc1ccc(C(F)(F)F)cc1	–	> 246	> 246	–
CC(C)(C)c1ccc(/C=C/C(=O)N/N=C/c2ccc([N+](=O)[O-])cc2)cc1	–	> 285	> 285	–
C/C(=N\NC(=O)CCc1ccc(C(C)(C)C)cc1)c1ccc(C2CCCCC2)cc1	–	> 82.4	> 82.4	–
O=C(N/N=C/c1ccc(O)cc1)[C@@H]1C[C@H]1c1ccccc1	2.3	6.4	8.7	15
CC(C)c1ccc(/C=N/NC(=O)/C=C/c2ccc(C(C)(C)C)cc2)cc1	3.5	2.1	–	7.4
CCOc1ccc(/C=N/NC(=O)[C@@H]2C[C@H]2c2ccc(C(C)(C)C)cc2)cc1OCC	14	5	6.4	72
CC(C)(C)c1ccc(CCC(=O)N/N=C/c2ccc(O)cc2)cc1	–	36.4	–	–
C/C(=N\NC(=O)/C=C/c1ccccc1)c1ccc(C2CCCCC2)cc1	–	> 289	> 289	–
C/C(=N\NC(=O)[C@@H]1C[C@H]1c1ccccc1)c1ccc(C2CCCCC2)cc1	3.1	32	44	101
Cc1ccc(/C=N/NC(=O)/C=C/c2ccccc2)cc1	0.9	93.3	> 284	84.4
CCOc1ccc(/C=N/NC(=O)/C=C/c2ccc(C(C)(C)C)cc2)cc1OCC	32	–	11	101
CC(C)(C)c1ccc(/C=C/C(=O)N/N=C/c2ccc(C(C)(C)C)cc2)cc1	–	> 276	> 276	–
COc1ccc(/C=N/NC(=O)/C=C/c2ccc(C(C)(C)C)cc2)cc1	19.8	5.9	38.8	117
Cc1ccc(/C=N/NC(=O)CCc2ccccc2)cc1	–	> 375	> 375	–
O=C(CCc1ccccc1)N/N=C/c1ccc(C2CCCCC2)cc1	–	> 96	> 96	–
COc1ccc(/C(C)=N/NC(=O)/C=C/c2ccc(C(C)(C)C)cc2)cc1OC	–	> 263	> 263	–
CCN(CC)CCCC(C)Nc1ccnc2cc(Cl)ccc12 (centres undefined) [CHLOROQUINE]	–	–	21	89
C/C(=N\NC(=O)/C=C/c1ccc(C(C)(C)C)cc1)c1ccc(Cl)cc1	–	> 282	> 282	–

Source: ChEMBL document CHEMBL4184212, “Design, synthesis and evaluation against Chikungunya virus of novel small-molecule antiviral agents” (Bioorg Med Chem, 2018)
